In general, ED50 refers to the midpoint of the dose-response relation. Read a low ED50 as greater potency.

From ChEMBL document CHEMBL1128498, “Synthesis and antitumor activity of various 6-demethylmitomycins and 6-demethyl-6-halomitomycins” (1995) come the findings set out here.

Molecules are shown by their SMILES.

The species entered for test [1] is Mus musculus. The test is described as follows: 50% inhibition of solid tumor growth (Sarcoma 180 cells) in mice. Format: functional. Put shortly: (§1)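 Sarcoma 180 cells inoculated sc into the axillary region of ddY mice on day 0; compound given iv on day 1. Tumor volume compared treated versus control (T/C). ED50 is the dose giving 50% inhibition of tumor growth, from the dose-response curve. Optimal dose also recorded.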

For test [2], the species on record is Mus musculus. The test can be described thus: T/C value was measured as tumor volume in the treated versus control mice. It is filed as functional. An outline of the steps:
as §1

The nature of test [3]: Optimal dose was measured against sarcoma 180 cell in mice. It is filed as functional, Mus musculus. Put shortly:
as §1

The next test has as its system HeLa. The test is described as follows: Inhibition of HeLa S3 cell growth relative to mitomycin C action (ratio of IC50 values). It is filed as functional, Homo sapiens. Put shortly:
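HeLa S3 cells plated on day 0 and exposed to drug for 1 h on day 1. IC50 is the concentration giving 50% growth inhibition, taken from the concentration-response curve. Reported as IC50 of test compound divided by IC50 of mitomycin C.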

As for `CO[C@@]12[C@H](COC(N)=O)C3=C(C(=O)C(C)=C(N)C3=O)N1C[C@@H]1N[C@@H]12` [MITOMYCIN], the 50% effect level in the test listed under Mus musculus [1] (ED50) was put at a dose of 1.6 mg/kg. Further, the T/C in the test filed under Mus musculus [2] is 0.27. Moreover, in test [3], the OD is 3.1 mg/kg. The IC50 ratio in the test on HeLa came out at 0.49.
On the same counts, the results for `COC1=C(C)C(=O)C2=C(C1=O)[C@H](COC(N)=O)[C@@]1(O)[C@@H]3[C@H](CN21)N3C` (stereo not given in full) [MITOMYCIN B] are 2.8 mg/kg, 0.37, 4 mg/kg and 0.29.
On the same counts, the results for `COC1=C(Br)C(=O)C2=C(C1=O)[C@@H](COC(N)=O)[C@@]1(OC)[C@H]3N[C@H]3CN21` are 8.4 mg/kg, 0.47, 14 mg/kg and 1.9.
In turn, `CO[C@@]12[C@H](COC(N)=O)C3=C(C(=O)C=C(N)C3=O)N1C[C@@H]1N[C@@H]12` displayed an ED50 in the test listed under Mus musculus [1] of 2.6 mg/kg. The molecule further showed a T/C in the test listed under Mus musculus [2] of 0.25. In test [3], this molecule showed an OD of 5 mg/kg. In the test with HeLa, the IC50 ratio is listed as 3.2.
As to `COC1=C(Cl)C(=O)C2=C(C1=O)[C@@H](COC(N)=O)[C@@]1(OC)[C@H]3N[C@H]3CN21`, the IC50 ratio with HeLa was found to be 2.5.
In the test filed under Mus musculus [1], `CO[C@@]12[C@H](COC(N)=O)C3=C(C(=O)C(C)=C(N)C3=O)N1C[C@H]1[C@@H]2N1C` (stereo not given in full) [PORFIROMYCIN] yielded an ED50 of 16 mg/kg. In the test filed under Mus musculus [2], this molecule showed a T/C of 0.23. Further, the OD in test [3] was 40 mg/kg. In the test on HeLa, the IC50 ratio is reported as 9.5.
On the same counts, the results for `COC1=CC(=O)C2=C(C1=O)[C@H](COC(N)=O)[C@@]1(O)[C@@H]3[C@H](CN21)N3C` (stereo not given in full) are 11 mg/kg, 0.31, 20 mg/kg and 16.
On the same counts, the results for `CN1[C@H]2[C@@H]1CN1C3=C(C(=O)C(N)=CC3=O)[C@H](COC(N)=O)[C@@]21O` (stereo not given in full) are 33 mg/kg, 0.26, 100 mg/kg and more than 71.
On the same counts, the results for `COC1=C(C)C(=O)C2=C(C1=O)[C@@H](COC(N)=O)[C@@]1(OC)[C@@H]3[C@H](CN21)N3C` (stereo not given in full) [N-METHYL-MITOMYCIN A] are 6.5 mg/kg, 0.32, 8 mg/kg and less than 0.031.
Consider `CO[C@@]12[C@H](COC(N)=O)C3=C(C(=O)C(Cl)=C(N)C3=O)N1C[C@H]1[C@@H]2N1C` (stereo not given in full), for which the ED50 in the test listed under Mus musculus [1] was 2.3 mg/kg. The T/C in the test listed under Mus musculus [2] came out at 0.11. Also, the OD in test [3] was determined as 4 mg/kg. Further, the IC50 ratio in the test on HeLa came to 0.76.
The matching figures for `CO[C@@]12[C@H](COC(N)=O)C3=C(C(=O)C(Cl)=C(N)C3=O)N1C[C@@H]1N[C@@H]12`: 1.4 mg/kg, 0.14, 2.7 mg/kg and 0.37.
`COC1=C(Cl)C(=O)C2=C(C1=O)[C@H](COC(N)=O)[C@@]1(O)[C@@H]3[C@H](CN21)N3C` (stereo not given in full) returned a T/C in the test filed under Mus musculus [2] of 0.62. The molecule further displayed an OD in test [3] of 20 mg/kg. Also, the IC50 ratio with HeLa turned out to be 11.
As to `COC1=C(Br)C(=O)C2=C(C1=O)[C@H](COC(N)=O)[C@@]1(O)[C@@H]3[C@H](CN21)N3C` (stereo not given in full), the ED50 in the test filed under Mus musculus [1] turned out to be 22 mg/kg. In addition, in the test listed under Mus musculus [2], the T/C worked out at 0.44. The molecule also displayed an OD in test [3] of 30 mg/kg. Moreover, the IC50 ratio with HeLa is more than 3.7.
On to `COC1=C(C)C(=O)C2=C(C1=O)[C@@H](COC(N)=O)[C@@]1(OC)[C@H]3N[C@H]3CN21` [MITOMYCIN A], for which, in the test listed under Mus musculus [1], the ED50 is 1.3 mg/kg. Further, the T/C in the test filed under Mus musculus [2] is 0.2. In test [3], this molecule displayed an OD of 1.8 mg/kg. In the test with HeLa, the IC50 ratio was 0.0035.
For the molecule `CC1=C(N)C(=O)C2=C(C1=O)N1C[C@H]3[C@H](N3C)[C@]1(O)[C@H]2COC(N)=O` (stereo not given in full), in the test filed under Mus musculus [2], the T/C came out at 0.59. Moreover, the OD in test [3] is 100 mg/kg. Moreover, in the test with HeLa, the IC50 ratio is listed as more than 20.
On the same counts, the results for `COC1=C(Br)C(=O)C2=C(C1=O)[C@@H](COC(N)=O)[C@@]1(OC)[C@@H]3[C@H](CN21)N3C` (stereo not given in full) are 0.97, 14 mg/kg and more than 4.8.
The matching figures for `CN1[C@H]2[C@@H]1CN1C3=C(C(=O)C(N)=C(Br)C3=O)[C@H](COC(N)=O)[C@@]21O` (stereo not given in full): 0.55, 30 mg/kg and more than 35.
The matching figures for `CO[C@@]12[C@H](COC(N)=O)C3=C(C(=O)C(Br)=C(N)C3=O)N1C[C@H]1[C@@H]2N1C` (stereo not given in full): 0.63, 4 mg/kg and 1.9.
`COC1=CC(=O)C2=C(C1=O)[C@@H](COC(N)=O)[C@@]1(OC)[C@@H]3[C@H](CN21)N3C` (stereo not given in full) had a 50% effective dose (ED50) in the test listed under Mus musculus [1] of 7.1 mg/kg. Besides, the T/C in the test listed under Mus musculus [2] turned out to be 0.36. Also, the OD in test [3] worked out at 10 mg/kg. For the same molecule, in the test with HeLa, the IC50 ratio came out at 0.29.
On the same counts, the results for `CN1[C@H]2[C@@H]1CN1C3=C(C(=O)C(N)=C(Cl)C3=O)[C@H](COC(N)=O)[C@@]21O` (stereo not given in full) are 17 mg/kg, 0.43, 20 mg/kg and more than 20.
The matching figures for `CO[C@@]12[C@H](COC(N)=O)C3=C(C(=O)C=C(N)C3=O)N1C[C@H]1[C@@H]2N1C` (stereo not given in full): 8.4 mg/kg, 0.08, 20 mg/kg and 16.
The matching figures for `COC1=CC(=O)C2=C(C1=O)[C@@H](COC(N)=O)[C@@]1(OC)[C@H]3N[C@H]3CN21`: 1.6 mg/kg, 0.45, 2 mg/kg and 0.3.
